This is an account of results in ChEMBL document CHEMBL4819096, “Antibacterial activity of noscapine analogs” (Bioorg Med Chem Lett, 2021).

The structures appear in SMILES notation. Converted amounts (≈) assume the structure as drawn. The source made the active and inactive calls. The calls are words filed in the database; no cut-off is given here.

Data set [1] deals with Pseudomonas aeruginosa. Kind of data set: Antibacterial activity against Pseudomonas aeruginosa R42 assessed as inhibition of bacterial growth measured after 16 to 20 hrs by two-fold serial microbroth dilution method. It is filed as functional, organism-based. The conditions noted are these: time 16-20 hrs. A digest of the protocol: (§1)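 Broth microdilution in LB and M9 medium. Inoculum adjusted to about 5 × 10⁵ cells/ml. Compound diluted twofold serially in microplate wells, then plates covered and incubated at 37 °C with shaking. Growth read as OD600. MIC taken as the lowest concentration giving no growth after 16–20 h.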

For a further data set, the system named is Aeromonas. Put plainly: Antibacterial activity against Aeromonas sp. O9 assessed as inhibition of bacterial growth measured after 16 to 20 hrs by two-fold serial microbroth dilution method. It is filed as functional, organism-based. The conditions noted are these: time 16-20 hrs. A digest of the protocol:
as §1
For orientation: Dilution methods test growth across graded concentrations, often in twofold steps.

The test system of the next data set is Bacillus subtilis. Put plainly: Antibacterial activity against Bacillus subtilis 3HM assessed as inhibition of bacterial growth measured after 16 to 20 hrs by two-fold serial microbroth dilution method. It is filed as functional, organism-based. The conditions noted are these: time 16-20 hrs. A digest of the protocol: as §1
For data set [2], the system named is Escherichia coli. Put plainly: Antibacterial activity against Escherichia coli assessed as inhibition of bacterial growth measured after 16 to 20 hrs by two-fold serial microbroth dilution method. It is filed as functional. The conditions noted are these: time 16-20 hrs. The procedure, abridged:
as §1

For another data set, the system named is Proteus vulgaris. Kind of data set: Antibacterial activity against Proteus vulgaris O41 assessed as inhibition of bacterial growth measured after 16 to 20 hrs by two-fold serial microbroth dilution method. The data set is classed as functional, organism-based. Conditions: time 16-20 hrs. The procedure, abridged: as §1
Data set [3] deals with Pseudomonas aeruginosa. Put plainly: Antibacterial activity against ampicillin/cefotaxime-resistant Pseudomonas aeruginosa ATCC 27853 assessed as inhibition of bacterial growth measured after 16 to 20 hrs by two-fold serial microbroth dilution method. The data set is classed as functional, organism-based. Conditions: time 16-20 hrs. The procedure, abridged:
(§2)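 Broth microdilution MIC in LB and M9 medium. Inoculum adjusted to about 5 × 10⁵ cells/ml. Compound serially diluted twofold. Plates covered and incubated at 37 °C with shaking. OD600 read; MIC taken as the lowest concentration giving no growth after 16–20 h.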

A further data set deals with Citrobacter koseri. Kind of data set: Antibacterial activity against Citrobacter koseri R38 assessed as inhibition of bacterial growth measured after 16 to 20 hrs by two-fold serial microbroth dilution method. The data set is classed as functional, organism-based. Conditions: time 16-20 hrs. A digest of the protocol: as §1
The next data set deals with Klebsiella aerogenes. Put plainly: Antibacterial activity against Enterobacter aerogenes R41 assessed as inhibition of bacterial growth measured after 16 to 20 hrs by two-fold serial microbroth dilution method. It is filed as functional, organism-based. The conditions noted are these: time 16-20 hrs. The procedure, abridged: as §1
For another data set, the system named is Candida albicans. Put plainly: Antibacterial activity against ampicillin/cefotaxime/tetracycline/ceftriaxone/fosfomycin-resistant Candida albicans 181210169-1 assessed as inhibition of fungal growth measured after 16 to 20 hrs by two-fold serial microbroth dilution method. It is filed as functional, organism-based. The conditions noted are these: time 16-20 hrs. A digest of the protocol:
as §2

In the next data set the test system is Morganella morganii. Kind of data set: Antibacterial activity against Morganella morganii R36 assessed as inhibition of bacterial growth measured after 16 to 20 hrs by two-fold serial microbroth dilution method. The data set is classed as functional, organism-based. The conditions noted are these: time 16-20 hrs. A digest of the protocol:
as §1

Data set [4] deals with Escherichia coli. Kind of data set: Antibacterial activity against ampicillin/cefotaxime/tetracycline/ceftriaxone-resistant Escherichia coli mx7 assessed as inhibition of bacterial growth measured after 16 to 20 hrs by two-fold serial microbroth dilution method. It is filed as functional, organism-based. The conditions noted are these: time 16-20 hrs. A digest of the protocol: as §2

Data set [5] can be described thus: Cytotoxicity against human HEK293 cells assessed as reduction in cell viability measured after 28 hrs by PrestoBlue reagent based fluorescence analysis. The procedure, abridged: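 HEK293 cells seeded at 25*10³ per well in DMEM with 10% FBS, 2 mM L-Glu and 50 µg/ml gentamicin. Cells held 24 h at 37 °C, 5% CO2 before compound was added (final DMSO 0.1%), then incubated 28 h. Viability read by PrestoBlue fluorescence at 590 nm, expressed relative to 0.1% DMSO control (100%). CC50 derived by curve fitting.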

Another data set deals with Klebsiella pneumoniae. Put plainly: Antibacterial activity against ampicillin/fosfomycin-resistant Klebsiella pneumonia 181210171-2 assessed as inhibition of bacterial growth measured after 16 to 20 hrs by two-fold serial microbroth dilution method. The data set is classed as functional, organism-based. Conditions: time 16-20 hrs. The procedure, abridged:
as §2

Data set [6] concerns Escherichia coli. Put plainly: Antibacterial activity against Escherichia coli ATCC25922 assessed as inhibition of bacterial growth measured after 16 to 20 hrs by two-fold serial microbroth dilution method. The data set is classed as functional, organism-based. Conditions: ATCC 25922, time 16-20 hrs. The procedure, abridged:
as §1

In a further data set the test system is Hafnia alvei. Kind of data set: Antibacterial activity against Ampicillin resistant Hafnia alvei O31 assessed as inhibition of bacterial growth measured after 16 to 20 hrs by two-fold serial microbroth dilution method. The data set is classed as functional, organism-based. Conditions: time 16-20 hrs. A digest of the protocol:
as §2

The test system of the next data set is Enterobacter. Put plainly: Antibacterial activity against Enterobacter sp. O54 assessed as inhibition of bacterial growth measured after 16 to 20 hrs by two-fold serial microbroth dilution method. It is filed as functional, organism-based. Conditions: time 16-20 hrs. The procedure, abridged:
as §1

Another data set deals with Enterobacter cloacae. Put plainly: Antibacterial activity against ampicillin/cefotaxime/tetracycline/ceftriaxone-resistant Enterobacter cloacae O3 assessed as inhibition of bacterial growth measured after 16 to 20 hrs by two-fold serial microbroth dilution method. The conditions noted are these: time 16-20 hrs. The data set is classed as functional, organism-based. The procedure, abridged:
as §2

The subject of a further data set is Proteus sp. Put plainly: Antibacterial activity against ampicillin/cefotaxime/tetracycline/ceftriaxone/fosfomycin-resistant Proteus sp. O14 assessed as inhibition of bacterial growth measured after 16 to 20 hrs by two-fold serial microbroth dilution method. The conditions noted are these: time 16-20 hrs. The data set is classed as functional, organism-based. The procedure, abridged: as §2

The next data set deals with Staphylococcus aureus. Kind of data set: Antibacterial activity against Fosfomycin resistant Staphylococcus aureus ATCC USA 206 assessed as inhibition of bacterial growth measured after 16 to 20 hrs by two-fold serial microbroth dilution method. The conditions noted are these: time 16-20 hrs. It is filed as functional, organism-based. The procedure, abridged:
as §2

The test system of another data set is Klebsiella oxytoca. Put plainly: Antibacterial activity against Klebsiella oxytoca R48 assessed as inhibition of bacterial growth measured after 16 to 20 hrs by two-fold serial microbroth dilution method. It is filed as functional, organism-based. The conditions noted are these: time 16-20 hrs. The procedure, abridged: as §1

Regarding `COc1c2c(cc3c1C(CC(=O)c1ccc(CC(C)C)cc1)[N+](C)(C)CC3)OCO2` (stereo not given), the result with Pseudomonas aeruginosa [1], in the data set with Aeromonas, in the data set with Bacillus subtilis, in the data set on Proteus vulgaris, in the data set on Citrobacter koseri and in the data set with Klebsiella aerogenes was Active. For the same compound, the result in the data set with Candida albicans, in the data set with Morganella morganii, with Escherichia coli [4], with Klebsiella pneumoniae, in the data set with Escherichia coli [6] and with Hafnia alvei was Active. In addition, the outcome in the data set with Enterobacter, in the data set with Enterobacter cloacae, with Proteus sp., with Staphylococcus aureus and with Klebsiella oxytoca was Active. Besides, the MIC in the data set with Escherichia coli [2] amounted to 23.3 µM. For the same compound, the outcome with Pseudomonas aeruginosa [3] was inactive. In addition, in [5], the CC50 at 28 h amounted to 13.3 µM.

For the compound `COc1c2c(cc3c1C(CC(=O)/C=C/C1C(C)=CCCC1(C)C)[N+](C)(C)CC3)OCO2` (stereo not given), the result in the data set with Pseudomonas aeruginosa [1], in the data set on Aeromonas, with Proteus vulgaris, in the data set on Pseudomonas aeruginosa [3], with Citrobacter koseri and with Klebsiella aerogenes was inactive. Moreover, the result in the data set with Candida albicans, in the data set with Morganella morganii, with Escherichia coli [4], with Klebsiella pneumoniae, with Escherichia coli [6] and in the data set with Hafnia alvei was inactive. In addition, the outcome in the data set with Enterobacter, with Enterobacter cloacae, in the data set on Proteus sp., in the data set with Staphylococcus aureus and in the data set on Klebsiella oxytoca was inactive. In the data set with Bacillus subtilis, the result was Active. Besides, the MIC with Escherichia coli [2] came out at 22.6 µM. In addition, in data set [5], the CC50 at 28 h worked out at 16.2 µM.

Regarding `COc1c2c(cc3c1C(CC(=O)c1c(O)n(C)c(=S)n(C)c1=O)N(C)CC3)OCO2` (stereo not given), the outcome in the data set on Pseudomonas aeruginosa [1], in the data set with Aeromonas, with Proteus vulgaris, in the data set with Pseudomonas aeruginosa [3], in the data set with Citrobacter koseri and in the data set with Klebsiella aerogenes was inactive. Also, the result in the data set on Morganella morganii, in the data set on Escherichia coli [4], with Klebsiella pneumoniae, in the data set with Escherichia coli [6], with Hafnia alvei and with Enterobacter cloacae was inactive. The outcome in the data set on Proteus sp. and in the data set on Klebsiella oxytoca was inactive. Besides, the outcome with Bacillus subtilis, in the data set with Candida albicans, with Enterobacter and with Staphylococcus aureus was Active. In addition, the MIC in the data set on Escherichia coli [2] was found to be 115 µM (≈ 50 µg/mL). Besides, the CC50 at 28 h in [5] is over 100 µM.

In the case of `COc1c2c(cc3c1C(CC(=O)/C=C/C1CC=C(C)CC1C)[N+](C)(C)CC3)OCO2` (stereo not given), the outcome with Pseudomonas aeruginosa [1], in the data set with Aeromonas, in the data set on Proteus vulgaris, in the data set with Pseudomonas aeruginosa [3], in the data set on Citrobacter koseri and in the data set on Klebsiella aerogenes was inactive. The result with Klebsiella pneumoniae, in the data set on Hafnia alvei, with Enterobacter, in the data set on Enterobacter cloacae, in the data set on Proteus sp. and in the data set with Klebsiella oxytoca was inactive. Further, the outcome with Bacillus subtilis, in the data set on Candida albicans, in the data set with Morganella morganii, with Escherichia coli [4], in the data set on Escherichia coli [6] and in the data set with Staphylococcus aureus was Active. Also, the MIC in the data set with Escherichia coli [2] was 46.3 µM. For the same compound, in data set [5], the CC50 at 28 h was found to be 10.4 µM.

As for `COc1c2c(cc3c1C(CC(=O)c1ccc4c5c(cccc15)CC4)[N+](C)(C)CC3)OCO2` (stereo not given), the result in the data set on Pseudomonas aeruginosa [1], with Aeromonas, in the data set on Proteus vulgaris, in the data set with Pseudomonas aeruginosa [3], in the data set with Citrobacter koseri and in the data set with Klebsiella aerogenes was inactive. The outcome in the data set on Candida albicans, in the data set with Morganella morganii, with Escherichia coli [4], with Klebsiella pneumoniae, in the data set with Escherichia coli [6] and in the data set with Hafnia alvei was inactive. Besides, the outcome in the data set with Enterobacter, in the data set with Enterobacter cloacae, in the data set on Proteus sp., in the data set on Staphylococcus aureus and in the data set on Klebsiella oxytoca was inactive. In the data set on Bacillus subtilis, the result was Active. Besides, the MIC in the data set on Escherichia coli [2] worked out at 12.2 µM. Moreover, in data set [5], the CC50 at 28 h turned out to be 17 µM.

Take `CCOc1ccc(/C=C/C(=O)CC2c3c(cc4c(c3OC)OCO4)CC[N+]2(C)C)cc1` (stereo not given): the result in the data set with Pseudomonas aeruginosa [1], in the data set with Aeromonas, in the data set on Bacillus subtilis, in the data set on Pseudomonas aeruginosa [3], in the data set with Citrobacter koseri and in the data set on Klebsiella aerogenes was inactive. Also, the outcome in the data set on Candida albicans, in the data set on Morganella morganii, in the data set on Escherichia coli [4], with Klebsiella pneumoniae, in the data set with Escherichia coli [6] and in the data set with Hafnia alvei was inactive. For the same compound, the result in the data set on Enterobacter, in the data set with Enterobacter cloacae, in the data set with Proteus sp. and with Klebsiella oxytoca was inactive. In addition, the MIC in the data set on Escherichia coli [2] worked out at 90.7 µM. The outcome with Proteus vulgaris and in the data set on Staphylococcus aureus was Active. For the same compound, the CC50 at 28 h in data set [5] is 17.8 µM.

In general, MIC refers to the lowest concentration that inhibits growth of the organism. By CC50 is commonly meant the concentration at which the toxic effect on the cells reaches its halfway point.
